Where a SMILES comes first, the peptide text is derived from it. [ ]: non-standard residue; d: D form. Aib = CC(C)(N)C(=O)O Some results are limits rather than exact numbers.

For orientation: EC50 means the concentration that produces a half-maximal response.

For assay [1], the system named is Human immunodeficiency virus 1. Kind of assay: Antiviral activity against HIV1 in human HeLa-CD4-LTR-beta-gal (MAGI) cells assessed as inhibition of viral replication after 48 hrs by multinuclear activation of galactosidase indicator assay. The settings on record: Human immunodeficiency virus 1, HeLa.
In assay [2] the test system is Human immunodeficiency virus 1. Kind of assay: Binding affinity to HIV1 heptad repeat 1 peptide N36 assessed as melting temperature of drug-HR1 peptide complex. The method, boiled down: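 HR2 peptide and N36 (HR1) peptide mixed, each at 10 μM final in PBS pH 7.4, incubated 37 °C for 30 min, then followed by CD through thermal unfolding; Tm taken as the midpoint of the unfolding transition.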

In the case of `CC[C@H](C)[C@H](NC(=O)[C@H](CCCCN)NC(=O)[C@H](CCCCN)NC(=O)[C@H](CC(=O)O)NC(=O)[C@H](Cc1c[nH]c2ccccc12)NC(=O)[C@H](CCC(=O)O)NC(=O)[C@H](CCC(=O)O)NC(=O)[C@@H](N)Cc1c[nH]c2ccccc12)C(=O)N[C@@H](CCC(=O)O)C(=O)N[C@@H](CCC(=O)O)C(=O)N[C@@H](Cc1ccc(O)cc1)C(=O)N[C@H](C(=O)N[C@@H](CCCCN)C(=O)N[C@@H](CCCCN)C(=O)N[C@H](C(=O)N[C@@H](CCC(=O)O)C(=O)N[C@@H](CCC(=O)O)C(=O)N[C@@H](CC(C)C)C(=O)N[C@H](C(=O)N[C@@H](CCCCN)C(=O)N[C@@H](CCCCN)C(=O)N[C@@H](CO)C(=O)NC(C)(C)C(=O)N[C@@H](CCC(=O)O)C(=O)N[C@@H](CCC(N)=O)C(=O)N[C@@H](CCC(N)=O)C(=O)NC(C)(C)C(=O)N[C@@H](CCCCN)C(=O)N[C@@H](CC(N)=O)C(=O)O)[C@@H](C)CC)[C@@H](C)CC)[C@@H](C)O` (H-WEEWDKKIEEYTKKIEELIKKS[Aib]EQQ[Aib]KN-OH), the EC50 in assay [1] worked out at 7.1 nM.
The same measure, in the same setting: next, `CC[C@H](C)[C@H](NC(=O)[C@H](CCCCN)NC(=O)[C@H](CCCCN)NC(=O)[C@H](CC(=O)O)NC(=O)[C@H](Cc1c[nH]c2ccccc12)NC(=O)[C@H](CCC(=O)O)NC(=O)[C@H](CCC(=O)O)NC(=O)[C@@H](N)Cc1c[nH]c2ccccc12)C(=O)N[C@@H](CCC(=O)O)C(=O)N[C@@H](CCC(=O)O)C(=O)N[C@@H](Cc1ccc(O)cc1)C(=O)N[C@H](C(=O)N[C@@H](CCCCN)C(=O)N[C@@H](CCCCN)C(=O)N[C@H](C(=O)N[C@@H](CCC(=O)O)C(=O)N[C@@H](CCC(=O)O)C(=O)N[C@@H](CC(C)C)C(=O)N[C@H](C(=O)N[C@@H](CCCCN)C(=O)N[C@@H](CCCCN)C(=O)N[C@@H](CO)C(=O)NC(C)(C)C(=O)NCC(=O)N[C@@H](CCC(N)=O)C(=O)N[C@@H](CCC(N)=O)C(=O)NC(C)(C)C(=O)NCC(=O)N[C@@H](CC(N)=O)C(=O)O)[C@@H](C)CC)[C@@H](C)CC)[C@@H](C)O` (H-WEEWDKKIEEYTKKIEELIKKS[Aib]GQQ[Aib]GN-OH): 31.3 nM; `CC[C@H](C)[C@H](NC(=O)[C@H](CCCCN)NC(=O)[C@H](CCCCN)NC(=O)[C@H](CC(=O)O)NC(=O)[C@H](Cc1c[nH]c2ccccc12)NC(=O)[C@H](CCC(=O)O)NC(=O)[C@H](CCC(=O)O)NC(=O)[C@@H](N)Cc1c[nH]c2ccccc12)C(=O)N[C@@H](CCC(=O)O)C(=O)N[C@@H](CCC(=O)O)C(=O)N[C@@H](Cc1ccc(O)cc1)C(=O)N[C@H](C(=O)N[C@@H](CCCCN)C(=O)N[C@@H](CCCCN)C(=O)N[C@H](C(=O)NC(C)(C)C(=O)N[C@@H](CCC(=O)O)C(=O)N[C@@H](CC(C)C)C(=O)N[C@H](C(=O)NC(C)(C)C(=O)N[C@@H](CCCCN)C(=O)N[C@@H](CO)C(=O)N[C@@H](CCC(=O)O)C(=O)N[C@@H](CCC(=O)O)C(=O)N[C@@H](CCC(N)=O)C(=O)N[C@@H](CCC(N)=O)C(=O)N[C@@H](CCCCN)C(=O)N[C@@H](CCCCN)C(=O)N[C@@H](CC(N)=O)C(=O)O)[C@@H](C)CC)[C@@H](C)CC)[C@@H](C)O` (H-WEEWDKKIEEYTKKI[Aib]ELI[Aib]KSEEQQKKN-OH): 0.87 nM.
The same measure, in the same setting: next, `CC[C@H](C)[C@H](NC(=O)[C@H](CCCCN)NC(=O)[C@H](CCCCN)NC(=O)[C@H](CC(=O)O)NC(=O)[C@H](Cc1c[nH]c2ccccc12)NC(=O)[C@H](CCC(=O)O)NC(=O)[C@H](CCC(=O)O)NC(=O)[C@@H](N)Cc1c[nH]c2ccccc12)C(=O)N[C@@H](CCC(=O)O)C(=O)N[C@@H](CCC(=O)O)C(=O)N[C@@H](Cc1ccc(O)cc1)C(=O)N[C@H](C(=O)N[C@@H](CCCCN)C(=O)N[C@@H](CCCCN)C(=O)N[C@H](C(=O)NC(C)(C)C(=O)NCC(=O)N[C@@H](CC(C)C)C(=O)N[C@H](C(=O)NC(C)(C)C(=O)NCC(=O)N[C@@H](CO)C(=O)N[C@@H](CCC(=O)O)C(=O)N[C@@H](CCC(=O)O)C(=O)N[C@@H](CCC(N)=O)C(=O)N[C@@H](CCC(N)=O)C(=O)N[C@@H](CCCCN)C(=O)N[C@@H](CCCCN)C(=O)N[C@@H](CC(N)=O)C(=O)O)[C@@H](C)CC)[C@@H](C)CC)[C@@H](C)O` (H-WEEWDKKIEEYTKKI[Aib]GLI[Aib]GSEEQQKKN-OH): 25.6 nM; `CC[C@H](C)[C@H](NC(=O)[C@H](CC(C)C)NC(=O)[C@H](CCC(=O)O)NC(=O)[C@H](CCC(=O)O)NC(=O)[C@@H](NC(=O)[C@H](CCCCN)NC(=O)C(C)(C)NC(=O)[C@@H](NC(=O)[C@H](Cc1ccc(O)cc1)NC(=O)[C@H](CCC(=O)O)NC(=O)C(C)(C)NC(=O)[C@@H](NC(=O)[C@H](CCCCN)NC(=O)[C@H](CCCCN)NC(=O)[C@H](CC(=O)O)NC(=O)[C@H](Cc1c[nH]c2ccccc12)NC(=O)[C@H](CCC(=O)O)NC(=O)[C@H](CCC(=O)O)NC(=O)[C@@H](N)Cc1c[nH]c2ccccc12)[C@@H](C)CC)[C@@H](C)O)[C@@H](C)CC)C(=O)N[C@@H](CCCCN)C(=O)N[C@@H](CCCCN)C(=O)N[C@@H](CO)C(=O)N[C@@H](CCC(=O)O)C(=O)N[C@@H](CCC(=O)O)C(=O)N[C@@H](CCC(N)=O)C(=O)N[C@@H](CCC(N)=O)C(=O)N[C@@H](CCCCN)C(=O)N[C@@H](CCCCN)C(=O)N[C@@H](CC(N)=O)C(=O)O` (H-WEEWDKKI[Aib]EYT[Aib]KIEELIKKSEEQQKKN-OH): 2.15 nM; `CC[C@H](C)[C@H](NC(=O)CNC(=O)C(C)(C)NC(=O)[C@@H](NC(=O)[C@H](Cc1ccc(O)cc1)NC(=O)CNC(=O)C(C)(C)NC(=O)[C@@H](NC(=O)[C@H](CCCCN)NC(=O)[C@H](CCCCN)NC(=O)[C@H](CC(=O)O)NC(=O)[C@H](Cc1c[nH]c2ccccc12)NC(=O)[C@H](CCC(=O)O)NC(=O)[C@H](CCC(=O)O)NC(=O)[C@@H](N)Cc1c[nH]c2ccccc12)[C@@H](C)CC)[C@@H](C)O)C(=O)N[C@@H](CCC(=O)O)C(=O)N[C@@H](CCC(=O)O)C(=O)N[C@@H](CC(C)C)C(=O)N[C@H](C(=O)N[C@@H](CCCCN)C(=O)N[C@@H](CCCCN)C(=O)N[C@@H](CO)C(=O)N[C@@H](CCC(=O)O)C(=O)N[C@@H](CCC(=O)O)C(=O)N[C@@H](CCC(N)=O)C(=O)N[C@@H](CCC(N)=O)C(=O)N[C@@H](CCCCN)C(=O)N[C@@H](CCCCN)C(=O)N[C@@H](CC(N)=O)C(=O)O)[C@@H](C)CC` (H-WEEWDKKI[Aib]GYT[Aib]GIEELIKKSEEQQKKN-OH): 270 nM.
As for `CC[C@H](C)[C@H](NC(=O)[C@H](CC(C)C)NC(=O)[C@H](CCC(=O)O)NC(=O)[C@H](CCC(=O)O)NC(=O)[C@@H](NC(=O)[C@H](CCCCN)NC(=O)[C@H](CCCCN)NC(=O)[C@@H](NC(=O)[C@H](Cc1ccc(O)cc1)NC(=O)[C@H](CCC(=O)O)NC(=O)[C@H](CCC(=O)O)NC(=O)[C@@H](NC(=O)[C@H](CCCCN)NC(=O)C(C)(C)NC(=O)[C@H](CC(=O)O)NC(=O)[C@H](Cc1c[nH]c2ccccc12)NC(=O)[C@H](CCC(=O)O)NC(=O)C(C)(C)NC(=O)[C@@H](N)Cc1c[nH]c2ccccc12)[C@@H](C)CC)[C@@H](C)O)[C@@H](C)CC)C(=O)N[C@@H](CCCCN)C(=O)N[C@@H](CCCCN)C(=O)N[C@@H](CO)C(=O)N[C@@H](CCC(=O)O)C(=O)N[C@@H](CCC(=O)O)C(=O)N[C@@H](CCC(N)=O)C(=O)N[C@@H](CCC(N)=O)C(=O)N[C@@H](CCCCN)C(=O)N[C@@H](CCCCN)C(=O)N[C@@H](CC(N)=O)C(=O)O` (H-W[Aib]EWD[Aib]KIEEYTKKIEELIKKSEEQQKKN-OH), the EC50 in assay [1] stood at 0.54 nM.
For the molecule `CC[C@H](C)[C@H](NC(=O)CNC(=O)C(C)(C)NC(=O)[C@H](CC(=O)O)NC(=O)[C@H](Cc1c[nH]c2ccccc12)NC(=O)CNC(=O)C(C)(C)NC(=O)[C@@H](N)Cc1c[nH]c2ccccc12)C(=O)N[C@@H](CCC(=O)O)C(=O)N[C@@H](CCC(=O)O)C(=O)N[C@@H](Cc1ccc(O)cc1)C(=O)N[C@H](C(=O)N[C@@H](CCCCN)C(=O)N[C@@H](CCCCN)C(=O)N[C@H](C(=O)N[C@@H](CCC(=O)O)C(=O)N[C@@H](CCC(=O)O)C(=O)N[C@@H](CC(C)C)C(=O)N[C@H](C(=O)N[C@@H](CCCCN)C(=O)N[C@@H](CCCCN)C(=O)N[C@@H](CO)C(=O)N[C@@H](CCC(=O)O)C(=O)N[C@@H](CCC(=O)O)C(=O)N[C@@H](CCC(N)=O)C(=O)N[C@@H](CCC(N)=O)C(=O)N[C@@H](CCCCN)C(=O)N[C@@H](CCCCN)C(=O)N[C@@H](CC(N)=O)C(=O)O)[C@@H](C)CC)[C@@H](C)CC)[C@@H](C)O` (H-W[Aib]GWD[Aib]GIEEYTKKIEELIKKSEEQQKKN-OH), the EC50 in assay [1] came to 37.5 nM.
Turning to H-WEEWDKKIEEYTKKIEELIKKS-OH, the EC50 in assay [1] was found to be 60 nM. Further, the Tm in assay [2] is 63.5 °C.
With H-WEEWDKKIEEYTKKIEELIKKSEEQQKKN-OH, the EC50 in assay [1] is 0.46 nM. Further, the Tm in assay [2] was 65 °C.
The corresponding values for “H-WEEWDKKIEEYTKKIEELIKKSEEQQKKNEEELKK-OH” are 0.39 nM and 71.5 °C.
The corresponding values for H-WMEWDREINNYTSLIHSLIEES-OH are > 1000 nM and 38.5 °C.
The matching figures for H-WMEWDREINNYTSLIHSLIEESQNQQEKN-OH: 46 nM and 48.5 °C.
For “H-YTSLIEELIKKSEEQQKKNEEELKKLEEWAKKWNWF-OH”, the EC50 in assay [1] stood at 1.8 nM.
For the molecule enfuvirtide, the EC50 in assay [1] stood at 15 nM.

Source of the values: ChEMBL document CHEMBL1142469, “Identification of minimal sequence for HIV-1 fusion inhibitors” (Bioorg Med Chem, 2008).
